Assay [1] has as its target Proto-oncogene tyrosine-protein kinase Src (Homo sapiens, UniProt P12931). In words: Inhibitory activity against Src protein tyrosine kinase. Put shortly:
(§1)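 Enzymatic kinase inhibition run by previously reported methods. Each IC50 came from at least two separate tests with deviation under 20%, and the mean is reported.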

The target of assay [2] is Tyrosine-protein kinase Lck (Homo sapiens, UniProt P06239). The experiment in a line: Inhibitory activity against Lck tyrosine kinase.
Chain of Tyrosine-protein kinase Lck (P06239 whole entry): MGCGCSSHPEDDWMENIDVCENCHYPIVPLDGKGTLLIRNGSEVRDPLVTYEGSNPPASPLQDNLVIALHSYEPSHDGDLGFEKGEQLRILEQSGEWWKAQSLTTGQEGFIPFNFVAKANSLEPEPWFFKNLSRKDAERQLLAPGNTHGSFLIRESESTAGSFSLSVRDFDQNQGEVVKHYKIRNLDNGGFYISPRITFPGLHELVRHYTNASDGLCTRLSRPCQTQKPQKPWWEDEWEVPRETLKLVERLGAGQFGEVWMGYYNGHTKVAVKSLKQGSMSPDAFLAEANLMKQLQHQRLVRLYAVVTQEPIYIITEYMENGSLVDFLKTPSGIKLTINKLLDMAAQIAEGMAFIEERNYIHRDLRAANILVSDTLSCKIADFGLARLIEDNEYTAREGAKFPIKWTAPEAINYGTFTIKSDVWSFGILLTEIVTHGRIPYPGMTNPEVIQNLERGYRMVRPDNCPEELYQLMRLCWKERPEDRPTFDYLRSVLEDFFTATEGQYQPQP
The target of assay [3] is Fibroblast growth factor receptor 1 (Homo sapiens, UniProt P11362). The experiment in a line: Inhibitory activity against Fibroblast growth factor receptor 1.
Chain of Fibroblast growth factor receptor 1 (P11362 whole entry): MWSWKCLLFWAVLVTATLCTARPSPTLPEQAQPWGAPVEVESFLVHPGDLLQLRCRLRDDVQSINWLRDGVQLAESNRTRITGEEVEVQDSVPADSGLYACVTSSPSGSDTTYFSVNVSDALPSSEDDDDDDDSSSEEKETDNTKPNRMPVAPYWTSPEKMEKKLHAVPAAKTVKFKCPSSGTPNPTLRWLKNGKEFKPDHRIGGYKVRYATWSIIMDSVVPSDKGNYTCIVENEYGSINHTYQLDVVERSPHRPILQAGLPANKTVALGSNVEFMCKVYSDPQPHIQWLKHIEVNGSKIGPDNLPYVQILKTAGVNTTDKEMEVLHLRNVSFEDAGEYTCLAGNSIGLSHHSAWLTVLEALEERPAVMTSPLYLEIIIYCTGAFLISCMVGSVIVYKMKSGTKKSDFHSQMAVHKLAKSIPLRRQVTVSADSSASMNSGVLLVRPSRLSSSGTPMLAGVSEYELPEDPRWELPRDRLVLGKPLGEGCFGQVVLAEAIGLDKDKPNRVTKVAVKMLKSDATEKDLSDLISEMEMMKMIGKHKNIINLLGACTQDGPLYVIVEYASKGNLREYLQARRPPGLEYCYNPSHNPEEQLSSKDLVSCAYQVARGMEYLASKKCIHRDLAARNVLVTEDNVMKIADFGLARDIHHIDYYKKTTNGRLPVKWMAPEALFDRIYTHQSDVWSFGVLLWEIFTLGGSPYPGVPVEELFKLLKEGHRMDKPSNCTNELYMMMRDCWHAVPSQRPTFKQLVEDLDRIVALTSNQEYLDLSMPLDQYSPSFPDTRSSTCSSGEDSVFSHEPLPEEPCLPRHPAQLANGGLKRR
In assay [4] the target is Vascular endothelial growth factor receptor 2 (Homo sapiens, UniProt P35968). In words: Inhibitory activity against Vascular endothelial growth factor receptor 2.
Chain of Vascular endothelial growth factor receptor 2 (P35968 whole entry): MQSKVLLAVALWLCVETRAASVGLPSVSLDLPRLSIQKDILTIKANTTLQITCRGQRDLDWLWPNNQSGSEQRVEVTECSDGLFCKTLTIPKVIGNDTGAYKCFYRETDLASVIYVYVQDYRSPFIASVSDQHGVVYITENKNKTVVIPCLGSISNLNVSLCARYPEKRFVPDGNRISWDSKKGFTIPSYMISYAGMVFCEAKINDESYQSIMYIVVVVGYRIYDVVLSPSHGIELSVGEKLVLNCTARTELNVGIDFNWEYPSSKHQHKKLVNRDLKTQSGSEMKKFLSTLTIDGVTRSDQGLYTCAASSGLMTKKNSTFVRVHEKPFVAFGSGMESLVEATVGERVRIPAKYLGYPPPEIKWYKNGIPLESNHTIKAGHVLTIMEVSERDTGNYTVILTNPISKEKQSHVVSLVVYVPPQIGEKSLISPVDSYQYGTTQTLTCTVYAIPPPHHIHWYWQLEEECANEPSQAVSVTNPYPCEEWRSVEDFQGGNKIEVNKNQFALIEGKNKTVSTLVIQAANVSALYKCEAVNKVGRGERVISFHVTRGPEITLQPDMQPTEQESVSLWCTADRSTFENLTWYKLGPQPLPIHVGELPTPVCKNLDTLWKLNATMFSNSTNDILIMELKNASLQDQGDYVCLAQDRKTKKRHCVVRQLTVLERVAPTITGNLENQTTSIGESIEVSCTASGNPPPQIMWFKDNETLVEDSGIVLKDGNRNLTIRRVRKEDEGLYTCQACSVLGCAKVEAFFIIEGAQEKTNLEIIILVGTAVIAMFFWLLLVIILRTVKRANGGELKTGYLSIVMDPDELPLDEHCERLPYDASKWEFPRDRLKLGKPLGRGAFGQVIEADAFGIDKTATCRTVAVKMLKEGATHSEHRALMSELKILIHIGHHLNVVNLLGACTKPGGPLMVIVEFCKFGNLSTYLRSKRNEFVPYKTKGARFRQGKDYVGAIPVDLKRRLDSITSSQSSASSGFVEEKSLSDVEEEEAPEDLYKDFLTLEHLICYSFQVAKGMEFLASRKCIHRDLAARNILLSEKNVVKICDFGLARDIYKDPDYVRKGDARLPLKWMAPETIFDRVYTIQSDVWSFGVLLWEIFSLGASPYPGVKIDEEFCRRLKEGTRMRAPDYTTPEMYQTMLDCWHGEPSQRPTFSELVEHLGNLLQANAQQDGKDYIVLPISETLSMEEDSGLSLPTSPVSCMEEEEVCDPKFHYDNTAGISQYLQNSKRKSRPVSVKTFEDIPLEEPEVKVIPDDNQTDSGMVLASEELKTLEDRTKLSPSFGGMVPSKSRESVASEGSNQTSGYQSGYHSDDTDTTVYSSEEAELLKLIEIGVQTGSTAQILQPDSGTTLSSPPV
Assay [5] addresses Platelet-derived growth factor receptor beta (Homo sapiens, UniProt P09619). The experiment in a line: Inhibitory activity against PDGFRbeta tyrosine kinase. Put shortly: as §1
Assay [6] has as its target Tyrosine-protein kinase Fyn (Homo sapiens, UniProt P06241). In words: Inhibitory activity against Fyn tyrosine kinase.

For orientation: IC50 means the concentration that inhibits the measured activity by half. A low value points to greater potency.

Chain of Tyrosine-protein kinase Fyn (P06241 whole entry): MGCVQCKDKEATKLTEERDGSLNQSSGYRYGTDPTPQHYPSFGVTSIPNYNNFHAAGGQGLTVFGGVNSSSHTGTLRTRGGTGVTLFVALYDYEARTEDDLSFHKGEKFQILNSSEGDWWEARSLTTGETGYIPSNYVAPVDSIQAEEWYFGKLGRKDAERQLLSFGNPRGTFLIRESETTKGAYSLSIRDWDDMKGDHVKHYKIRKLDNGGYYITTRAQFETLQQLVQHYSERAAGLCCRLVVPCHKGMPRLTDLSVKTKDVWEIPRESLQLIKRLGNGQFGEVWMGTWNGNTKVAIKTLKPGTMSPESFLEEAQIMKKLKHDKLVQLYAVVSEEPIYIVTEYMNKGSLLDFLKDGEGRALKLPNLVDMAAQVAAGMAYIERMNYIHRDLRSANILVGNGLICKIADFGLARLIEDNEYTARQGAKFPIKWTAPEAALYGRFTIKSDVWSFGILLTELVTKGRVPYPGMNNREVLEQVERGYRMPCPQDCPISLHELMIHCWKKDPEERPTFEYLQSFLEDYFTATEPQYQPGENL
Chain of Platelet-derived growth factor receptor beta (P09619 whole entry): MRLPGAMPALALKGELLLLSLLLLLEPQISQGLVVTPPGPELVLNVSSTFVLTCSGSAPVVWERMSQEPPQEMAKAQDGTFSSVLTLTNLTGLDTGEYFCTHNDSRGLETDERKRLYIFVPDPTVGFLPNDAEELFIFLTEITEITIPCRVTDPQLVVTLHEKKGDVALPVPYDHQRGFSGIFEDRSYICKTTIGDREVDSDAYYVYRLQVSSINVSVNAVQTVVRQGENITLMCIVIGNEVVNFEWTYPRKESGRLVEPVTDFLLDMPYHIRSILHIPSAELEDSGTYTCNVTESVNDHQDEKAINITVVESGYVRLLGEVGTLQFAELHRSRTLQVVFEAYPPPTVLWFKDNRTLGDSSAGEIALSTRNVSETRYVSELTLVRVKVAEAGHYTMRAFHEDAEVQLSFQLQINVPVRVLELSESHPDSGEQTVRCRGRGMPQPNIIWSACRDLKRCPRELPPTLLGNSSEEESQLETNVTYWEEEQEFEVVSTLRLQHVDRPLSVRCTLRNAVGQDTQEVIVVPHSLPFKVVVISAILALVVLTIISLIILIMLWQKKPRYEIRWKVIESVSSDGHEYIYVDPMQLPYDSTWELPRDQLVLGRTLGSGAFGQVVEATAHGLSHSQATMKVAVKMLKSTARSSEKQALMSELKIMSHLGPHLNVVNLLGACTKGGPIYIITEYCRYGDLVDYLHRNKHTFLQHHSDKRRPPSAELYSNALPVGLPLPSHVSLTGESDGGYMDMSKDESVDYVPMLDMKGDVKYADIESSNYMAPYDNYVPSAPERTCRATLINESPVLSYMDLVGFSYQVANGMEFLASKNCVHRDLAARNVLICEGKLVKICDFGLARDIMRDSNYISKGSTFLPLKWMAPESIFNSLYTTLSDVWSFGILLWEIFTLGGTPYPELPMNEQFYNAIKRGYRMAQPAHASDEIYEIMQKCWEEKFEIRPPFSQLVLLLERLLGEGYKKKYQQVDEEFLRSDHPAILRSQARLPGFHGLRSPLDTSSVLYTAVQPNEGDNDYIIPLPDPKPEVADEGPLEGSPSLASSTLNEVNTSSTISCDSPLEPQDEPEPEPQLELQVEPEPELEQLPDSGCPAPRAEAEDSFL
Chain of Proto-oncogene tyrosine-protein kinase Src (P12931 2-536 limits assumed): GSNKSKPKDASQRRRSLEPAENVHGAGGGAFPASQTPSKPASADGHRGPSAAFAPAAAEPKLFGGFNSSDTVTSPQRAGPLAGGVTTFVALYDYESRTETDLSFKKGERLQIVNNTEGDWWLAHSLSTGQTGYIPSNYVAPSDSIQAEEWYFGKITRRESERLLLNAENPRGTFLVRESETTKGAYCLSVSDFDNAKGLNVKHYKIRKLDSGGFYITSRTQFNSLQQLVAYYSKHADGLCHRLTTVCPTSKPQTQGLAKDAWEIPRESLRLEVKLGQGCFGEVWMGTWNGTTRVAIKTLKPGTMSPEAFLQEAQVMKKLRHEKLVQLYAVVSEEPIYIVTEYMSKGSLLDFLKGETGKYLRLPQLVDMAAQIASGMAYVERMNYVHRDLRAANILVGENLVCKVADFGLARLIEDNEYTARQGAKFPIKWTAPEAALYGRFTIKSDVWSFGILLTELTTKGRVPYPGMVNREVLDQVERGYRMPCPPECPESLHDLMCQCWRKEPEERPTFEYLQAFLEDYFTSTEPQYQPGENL

For the compound `CCS(=O)(=O)c1ccc2c(c1)/C(=C/c1[nH]c3c(c1CCC(=O)N1CCN(C)CC1)CCCC3)C(=O)N2`, 500 nM corresponded to half-maximal inhibition in assay [1] (IC50).
For the compound `CCS(=O)(=O)c1ccc2c(c1)/C(=C/c1[nH]c3c(c1CCCN1CCN(CCO)CC1)CCCC3)C(=O)N2`, the IC50 turned out to be 70 nM in assay [1]; 500 nM in assay [2]; 1100 nM in assay [3]; 400 nM in assay [4]; 9000 nM in assay [5]; 400 nM in assay [6].
With `CN(C)CCCc1c(/C=C2\C(=O)Nc3ccc(F)cc32)[nH]c2c1CCCC2`, in assay [1], the half-inhibitory concentration (IC50) is 500 nM.
The same measure, in the same setting: under `CN(C)CCCc1c(/C=C2\C(=O)Nc3ccc(C(=O)O)cc32)[nH]c2c1CCCC2` stands 700 nM; under `CCS(=O)(=O)c1ccc2c(c1)/C(=C/c1[nH]c3c(c1CCCN1CCN(C(=O)CO)CC1)CCCC3)C(=O)N2`, 220 nM.
Consider `CCS(=O)(=O)c1ccc2c(c1)/C(=C/c1[nH]c3c(c1CCC(N)=O)CCCC3)C(=O)N2`, for which the IC50 came out at 40 nM in assay [1]; 80 nM in assay [3]; 300 nM in assay [4]; 5100 nM in assay [5]; 200 nM in assay [6].
In the case of `CCS(=O)(=O)c1ccc2c(c1)/C(=C/c1[nH]c3c(c1CCCN1CCN(CC(=O)O)CC1)CCCC3)C(=O)N2`, the half-maximal inhibitory concentration (IC50) in assay [1] was 70 nM; in assay [2], 400 nM; in assay [3], 400 nM; in assay [4], 800 nM; in assay [5], 13000 nM; in assay [6], 400 nM.
In the case of `CCS(=O)(=O)c1ccc2c(c1)/C(=C/c1[nH]c3c(c1CCCN1CCN(C)CC1)CCCC3)C(=O)N2`, the IC50 in assay [1] came out at 210 nM; in assay [2] it was 600 nM; in assay [4], 2600 nM; in assay [5], 11000 nM; in assay [6] it was 1200 nM.
`CCS(=O)(=O)c1ccc2c(c1)/C(=C/c1cc3c([nH]1)CCCC3)C(=O)N2` came in with an IC50 in assay [1] of 700 nM.
Still for that read-out and setting: then `CN(C)CCCc1c(/C=C2\C(=O)Nc3ccccc32)[nH]c2c1CCCC2`, with 3300 nM.
For the compound `CCS(=O)(=O)c1ccc2c(c1)/C(=C/c1[nH]c3c(c1CN1CCOCC1)CCCC3)C(=O)N2`, the IC50 in assay [1] amounted to 70 nM; in assay [2], 800 nM; in assay [3], 400 nM; in assay [4], 100 nM; in assay [6], 1400 nM.
In the case of `CNS(=O)(=O)c1ccc2c(c1)/C(=C/c1[nH]c3c(c1CCCN1CCN(CC(=O)O)CC1)CCCC3)C(=O)N2`, the IC50 in assay [1] is 20 nM; in assay [2], 100 nM; in assay [3] it was 200 nM; in assay [4], 400 nM; in assay [5], 8000 nM; in assay [6], 400 nM.
In the case of `CNS(=O)(=O)c1ccc2c(c1)/C(=C/c1[nH]c3c(c1CCCN1CCC(O)CC1)CCCC3)C(=O)N2`, the IC50 was 50 nM in assay [1]; 300 nM in assay [2]; 3400 nM in assay [3]; 7100 nM in assay [4]; 4700 nM in assay [5]; 200 nM in assay [6].
`CCOC(=O)N1CCN(CCCc2c(/C=C3\C(=O)Nc4ccc(S(=O)(=O)NC)cc43)[nH]c3c2CCCC3)CC1` had a half-maximal inhibitory concentration (IC50) in assay [1] of 300 nM.
In assay [1], `CCC(=O)N1CCN(CCCc2c(/C=C3\C(=O)Nc4ccc(S(=O)(=O)CC)cc43)[nH]c3c2CCCC3)CC1` yielded an IC50 of 800 nM.
`CCS(=O)(=O)c1ccc2c(c1)/C(=C/c1[nH]c3c(c1CCCN1CCN(C(C)=O)CC1)CCCC3)C(=O)N2` had a 50% inhibitory concentration (IC50) in assay [1] of 400 nM.
On the same count and under the same terms, then `CC(C)NS(=O)(=O)c1ccc2c(c1)/C(=C/c1[nH]c3c(c1CCCN(C)C)CCCC3)C(=O)N2`, with 230 nM.
With `CNS(=O)(=O)c1ccc2c(c1)/C(=C/c1[nH]c3c(c1CCCN(C)C)CCCC3)C(=O)N2`, the concentration for half-maximal inhibition (IC50) in assay [1] is 100 nM; in assay [2], 1600 nM; in assay [3], 700 nM; in assay [4], 1100 nM; in assay [5] it was 3300 nM; in assay [6] it was 60 nM.
Take `CCS(=O)(=O)c1ccc2c(c1)/C(=C/c1[nH]c3c(c1CCCN(C)C)CCCC3)C(=O)N2`: the IC50 in assay [1] came out at 60 nM; in assay [2], 200 nM; in assay [3], 400 nM; in assay [4], 2700 nM; in assay [5] it was 2500 nM; in assay [6] it was 300 nM.
`CN(C)CCCc1c(/C=C2\C(=O)Nc3ccc(-c4ccccc4)cc32)[nH]c2c1CCCC2` yielded a half-maximal inhibitory concentration (IC50) in assay [1] of 2300 nM.
For `CNS(=O)(=O)c1ccc2c(c1)/C(=C/c1[nH]c3c(c1CCCN1CCN(C(=O)CO)CC1)CCCC3)C(=O)N2`, the half-maximal inhibitory concentration (IC50) in assay [1] was 400 nM.
On the same count and under the same terms, under `CNS(=O)(=O)c1ccc2c(c1)/C(=C/c1[nH]c3c(c1CCCN1CCN(C(C)=O)CC1)CCCC3)C(=O)N2` stands 300 nM.
On the same count and under the same terms, then `CCS(=O)(=O)c1ccc2c(c1)/C(=C/c1[nH]c3c(c1CCCN1CCOCC1)CCCC3)C(=O)N2`, with 150 nM.
In turn, `CNS(=O)(=O)c1ccc2c(c1)/C(=C/c1[nH]c3c(c1CCC(=O)N1CCN(C)CC1)CCCC3)C(=O)N2` came in with an IC50 in assay [1] of 300 nM.
`CNS(=O)(=O)c1ccc2c(c1)/C(=C/c1[nH]c3c(c1CCCN1CCN(CCO)CC1)CCCC3)C(=O)N2`: the concentration for half-maximal inhibition (IC50) was 30 nM in assay [1]; 400 nM in assay [2]; 600 nM in assay [3]; 400 nM in assay [4]; 5600 nM in assay [5]; 100 nM in assay [6].
With `CNS(=O)(=O)c1ccc2c(c1)/C(=C/c1[nH]c3c(c1CN1CCOCC1)CCCC3)C(=O)N2`, the 50% inhibitory concentration (IC50) in assay [1] was determined as 10 nM; in assay [2], 80 nM; in assay [3], 200 nM; in assay [4], 60 nM; in assay [6] it was 400 nM.
In the case of `CN(C)CCCc1c(/C=C2\C(=O)Nc3ccc(S(N)(=O)=O)cc32)[nH]c2c1CCCC2`, inhibition in assay [1] was half-maximal at 600 nM (IC50).
As to `CCS(=O)(=O)c1ccc2c(c1)/C(=C/c1[nH]c3c(c1CCCN1CCC(O)CC1)CCCC3)C(=O)N2`, the half-inhibitory concentration (IC50) in assay [1] is 70 nM; in assay [2] it was 700 nM; in assay [5] it was 2300 nM; in assay [6], 600 nM.
Regarding `CC(C)S(=O)(=O)c1ccc2c(c1)/C(=C/c1[nH]c3c(c1CCCN(C)C)CCCC3)C(=O)N2`, the IC50 in assay [1] was 230 nM.
With `COc1ccc2c(c1)/C(=C/c1[nH]c3c(c1CCCN(C)C)CCCC3)C(=O)N2`, in assay [1], 1000 nM corresponded to half-maximal inhibition (IC50).
As to `CN(C)CCCc1c(/C=C2\C(=O)Nc3ccc(S(=O)(=O)NCCO)cc32)[nH]c2c1CCCC2`, the concentration for half-maximal inhibition (IC50) in assay [1] was 240 nM.
Same read-out and setting: then `CNS(=O)(=O)c1ccc2c(c1)/C(=C/c1[nH]c3ccccc3c1CCCN(C)C)C(=O)N2`, with 200 nM.
The same measure, in the same setting: under `CNS(=O)(=O)c1ccc2c(c1)/C(=C/c1cc3c([nH]1)CCCC3)C(=O)N2` stands 2100 nM.
Still for that read-out and setting: then `CN(C)CCCc1c(/C=C2\C(=O)Nc3ccc(S(C)(=O)=O)cc32)[nH]c2c1CCCC2`, with 300 nM.
In turn, `CN(C)CCCc1c(/C=C2\C(=O)Nc3ccc(S(=O)(=O)N(C)C)cc32)[nH]c2c1CCCC2` came in with an IC50 in assay [1] of 2600 nM.
Same read-out and setting: under `CN(C)CCCc1c(/C=C2\C(=O)Nc3ccc(S(=O)(=O)NCc4ccc(F)cc4)cc32)[nH]c2c1CCCC2` stands 1200 nM.
On the same count and under the same terms, then `CCS(=O)(=O)c1ccc2c(c1)/C(=C/c1[nH]c3c(c1CCC(=O)O)CCCC3)C(=O)N2`, with 400 nM; and `CNS(=O)(=O)c1ccc2c(c1)/C(=C/c1[nH]c(C)c(C)c1CCCN(C)C)C(=O)N2`, with 1000 nM.
`CCOC(=O)CN1CCN(CCCc2c(/C=C3\C(=O)Nc4ccc(S(=O)(=O)NC)cc43)[nH]c3c2CCCC3)CC1`: the IC50 is 70 nM in assay [1]; 600 nM in assay [2]; 80 nM in assay [3]; 500 nM in assay [4]; > 20000 nM in assay [5]; 500 nM in assay [6].
As to `CN(C)CCCc1c(/C=C2\C(=O)Nc3ccc(S(=O)(=O)Nc4ccccc4Cl)cc32)[nH]c2c1CCCC2`, in assay [1], the midpoint of inhibition, the IC50, lay at 300 nM.
In the case of `CNS(=O)(=O)c1ccc2c(c1)/C(=C/c1[nH]c3c(c1CCCN1CCOCC1)CCCC3)C(=O)N2`, the 50% inhibitory concentration (IC50) in assay [1] turned out to be 60 nM; in assay [3], 1700 nM; in assay [4] it was 2300 nM; in assay [5] it was 18000 nM.
As to `CNS(=O)(=O)c1ccc2c(c1)/C(=C/c1[nH]c3c(c1CCC(N)=O)CCCC3)C(=O)N2`, the IC50 in assay [1] is 30 nM; in assay [2], 100 nM; in assay [3], 70 nM; in assay [4], 500 nM; in assay [5], 6600 nM; in assay [6], 50 nM.
Consider `CNS(=O)(=O)c1ccc2c(c1)/C(=C/c1[nH]c3c(c1CCCN1CCNCC1)CCCC3)C(=O)N2`, for which 200 nM corresponded to half-maximal inhibition in assay [1] (IC50).
With `CNS(=O)(=O)c1ccc2c(c1)/C(=C/c1[nH]c3c(c1CCCN1CCN(C)CC1)CCCC3)C(=O)N2`, the half-inhibitory concentration (IC50) stood at 70 nM in assay [1]; 700 nM in assay [2]; 1200 nM in assay [3]; 300 nM in assay [4]; 10000 nM in assay [5]; 800 nM in assay [6].
Compound `CCS(=O)(=O)Cc1ccc2c(c1)/C(=C/c1[nH]c3c(c1CCCN(C)C)CCCC3)C(=O)N2` returned a half-maximal inhibitory concentration (IC50) in assay [1] of 10000 nM.

The values above are taken from ChEMBL document CHEMBL1146690, “Design and synthesis of aminopropyl tetrahydroindole-based indolin-2-ones as selective and potent inhibitors of Src and Yes tyrosine kinase” (Bioorg Med Chem Lett, 2004).
